Results published in ChEMBL document CHEMBL1144035, “Synthesis, cytostatic and anti-HCV activity of 6-(N-substituted aminomethyl)-, 6-(O-substituted hydroxymethyl)- and 6-(S-substituted sulfanylmethyl)purine nucleosides” (Bioorg Med Chem, 2008).
Activity calls are given as the source filed them. No cut-off for these calls is given here.

Columns and labels:
Hepatitis C virus = assay: Antiviral activity against Hepatitis C virus 1b after 3 days; format: functional, organism-based, Hepacivirus hominis; conditions: genotype 1b, 72 h
L1210 = assay: Cytostatic activity in mouse L1210 cells assessed as inhibition of cell growth after 72 hrs; format: functional, cell-based; conditions: for IC50: L1210, 72 h
Outline: (§1)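 Cultures from ATCC lines: mouse leukaemia L1210 (CCL 219), human promyelocytic leukaemia HL60 (CCL 240) and human T-lymphoblastoid CCRF-CEM (CCL 119). Growth inhibition was estimated from the cell count in a haematological analyzer (haemocytometer).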

HL-60 = assay: Cytostatic activity in human HL60 cells assessed as inhibition of cell growth after 72 hrs; format: functional, cell-based; conditions: for IC50: HL-60, 72 h; outline: as §1
HeLa = assay: Cytostatic activity in human HeLa S3 cells assessed as inhibition of cell growth after 48 hrs by XTT assay; format: functional, cell-based
CCRF-CEM = assay: Cytostatic activity in human CCRF-CEM cells assessed as inhibition of cell growth after 72 hrs; format: functional, cell-based; outline: as §1
[1] = Cytotoxicity against human Huh7 cells after 3 days by MTT method; format: functional; conditions: Huh-7, 72 h
Outline: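 Cellular toxicity was read by MTT in Huh-7 cells carrying the con-1 HCV replicon, in duplicate (N = 2).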

Structure (SMILES)	EC50 (Hepatitis C virus)	IC50 (L1210)	IC50 (HL-60)	IC50 (CCRF-CEM)	Activity (L1210)	Activity (HL-60)	Activity (HeLa)	Activity (CCRF-CEM)	CC50 [1]
O=c1[nH]c(=O)n([C@H]2C[C@H](O)[C@@H](CO)O2)cc1F [FLOXURIDINE]		0.012 µM					inactive		
OC[C@H]1O[C@@H](n2cnc3c(COc4ccccc4)ncnc32)[C@H](O)[C@@H]1O	> 100 µM				inactive	inactive	inactive		> 100 µM
O=C1CCCN1Cc1ncnc2c1ncn2[C@@H]1O[C@H](CO)[C@@H](O)[C@H]1O	14 µM				inactive	inactive	inactive	inactive	45 µM
O=c1ccccn1Cc1ncnc2c1ncn2[C@@H]1O[C@H](CO)[C@@H](O)[C@H]1O	91 µM				inactive	inactive	inactive	inactive	> 100 µM
CN(C)Cc1ncnc2c1ncn2[C@@H]1O[C@H](CO)[C@@H](O)[C@H]1O	41 µM	5.1 µM	4 µM				inactive	inactive	> 100 µM
CC(=O)N(Cc1ncnc2c1ncn2[C@@H]1O[C@H](CO)[C@@H](O)[C@H]1O)C1CC1	> 100 µM				inactive	inactive	inactive	inactive	> 100 µM
CC(C)N(Cc1ncnc2c1ncn2[C@@H]1O[C@H](CO)[C@@H](O)[C@H]1O)C(C)C	3 µM	17 µM	13 µM				inactive	inactive	18 µM
C[C@@]1(O)[C@H](O)[C@@H](CO)O[C@H]1n1cnc2c(N)ncnc21	0.23 µM						inactive		> 100 µM
CC(=O)N(Cc1ncnc2c1ncn2[C@@H]1O[C@H](CO)[C@@H](O)[C@H]1O)C1CCCCC1	> 100 µM				inactive	inactive	inactive	inactive	> 100 µM
OC[C@H]1O[C@@H](n2cnc3c(CS)ncnc32)C[C@@H]1O	20 µM				inactive	inactive	inactive	inactive	41 µM

The next lines start with results.

EC50 (Hepatitis C virus)	IC50 (L1210)	IC50 (HL-60)	IC50 (CCRF-CEM)	Structure (SMILES)	Activity (L1210)	Activity (HL-60)	Activity (HeLa)	Activity (CCRF-CEM)	CC50 [1]
> 100 µM				CC(=O)N(Cc1ccccc1)Cc1ncnc2c1ncn2[C@@H]1O[C@H](CO)[C@@H](O)[C@H]1O	inactive	inactive	inactive	inactive	> 100 µM
87 µM				O=C(O)CNCc1ncnc2c1ncn2[C@@H]1O[C@H](CO)[C@@H](O)[C@H]1O	inactive	inactive	inactive	inactive	> 100 µM
		0.01 µM	0.15 µM	OCc1ncnc2c1ncn2[C@@H]1O[C@H](CO)[C@@H](O)[C@H]1O			inactive		
> 100 µM				OC[C@H]1O[C@@H](n2cnc3c(CSc4nc5ccccc5s4)ncnc32)[C@H](O)[C@@H]1O	inactive	inactive	inactive	inactive	> 100 µM
> 100 µM				CC(=O)N(C)Cc1ncnc2c1ncn2[C@@H]1O[C@H](CO)[C@@H](O)[C@H]1O	inactive	inactive	inactive	inactive	> 100 µM
42 µM	12.2 µM	6.9 µM		OC[C@H]1O[C@@H](n2cnc3c(CN4CCCCC4)ncnc32)[C@H](O)[C@@H]1O			inactive	inactive	87 µM
